TRPC4 PAM: allosteric potentiators of mouse TRPC4 channel; Q9QUQ5; HEK293 TRPC4beta/mu-opioid, DAMGO EC20, Fluo-4 Ca2+ flux; active compounds read high; B-score at 10 µM; hit rate 0.42% among 310,000; AID 2227;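 active means B-score of calcium response area above 5 SD of library B-scores, with initial fluorescence ratio within 5 SD of library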;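 further: B-score of integrated fluorescence ratio over time as area under calcium response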
Target sequence (Q9QUQ5 whole entry, looked up): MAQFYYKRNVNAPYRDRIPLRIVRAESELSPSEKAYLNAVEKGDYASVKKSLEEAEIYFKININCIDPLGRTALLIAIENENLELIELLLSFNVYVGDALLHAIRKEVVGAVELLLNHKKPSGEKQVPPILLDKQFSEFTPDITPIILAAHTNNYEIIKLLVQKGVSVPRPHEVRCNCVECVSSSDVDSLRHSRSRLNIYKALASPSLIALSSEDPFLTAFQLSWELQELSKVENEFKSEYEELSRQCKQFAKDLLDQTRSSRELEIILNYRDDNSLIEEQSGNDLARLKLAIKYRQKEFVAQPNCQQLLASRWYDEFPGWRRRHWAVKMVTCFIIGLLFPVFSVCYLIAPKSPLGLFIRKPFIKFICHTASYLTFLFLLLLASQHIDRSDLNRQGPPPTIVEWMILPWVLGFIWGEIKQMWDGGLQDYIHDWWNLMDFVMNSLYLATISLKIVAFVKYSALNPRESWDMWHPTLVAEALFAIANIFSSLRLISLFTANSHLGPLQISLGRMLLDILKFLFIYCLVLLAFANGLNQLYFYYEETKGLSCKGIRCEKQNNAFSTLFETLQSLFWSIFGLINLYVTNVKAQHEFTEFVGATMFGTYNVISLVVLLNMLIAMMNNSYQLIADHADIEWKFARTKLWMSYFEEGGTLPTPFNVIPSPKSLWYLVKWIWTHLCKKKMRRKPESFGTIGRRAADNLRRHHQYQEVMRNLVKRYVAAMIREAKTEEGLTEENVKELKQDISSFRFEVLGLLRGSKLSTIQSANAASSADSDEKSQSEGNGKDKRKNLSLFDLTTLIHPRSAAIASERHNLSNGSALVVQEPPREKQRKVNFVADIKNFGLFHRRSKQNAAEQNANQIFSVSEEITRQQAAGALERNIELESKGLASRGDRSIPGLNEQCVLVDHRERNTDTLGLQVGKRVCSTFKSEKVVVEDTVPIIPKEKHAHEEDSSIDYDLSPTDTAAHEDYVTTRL
TRPC6 inhibitor: blocks the mouse TRPC6 cation channel; hit rate 1.1% among 310,000; B-score at 10 µM; HEK293-TRPC6, membrane potential dye, ACh-evoked depolarization; active compounds read low; Q61143; AID 2553;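 active means B-score under library mean minus 3 SD, initial fluorescence not abnormally high, positive integrated signal ratio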;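 further: B-score derived from integrated fluorescence ratio over the kinetic read; more negative B-score means stronger inhibition of depolarization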
TRPC6 activator: mouse TRPC6 channel activation. HEK293-TRPC6 membrane potential dye fluorescence; active compounds read high. B-score at 10 µM. AID 2550. hit rate 0.13% among 310,000;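 active means B-score of the integrated fluorescence ratio above library mean plus 3 SD, and starting fluorescence ratio within library mean plus 5 SD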;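 further: higher score means more depolarization so channel activation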
TRPC4 block: inhibitors of mouse TRPC4 channel; hit rate 0.39% among 300,000; AID 2247; B-score at 10 µM; Q9QUQ5; HEK293 TRPC4beta/mu-opioid, DAMGO-evoked Fluo4 calcium flux; active compounds read low;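 active means B-score over 3 SD under the library average, no early fluorescence shift, positive overall ratio signal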
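System: stable TRPC4beta/mu-opioid receptor HEK293 cells; Dosing: single-point compound dosing; Measured by: Fluo4 Ca2+ flux fluorescence; Read-out basis: per-well B score of integrated baseline-normalized Fluo4 ratio.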
TRPC4 agonist: opens the mouse TRPC4 cation channel; Q9QUQ5; HEK293 TRPC4beta/mu-opioid, Fluo4 calcium fluorescence; active compounds read high; B-score at 10 µM; hit rate 0.49% among 310,000; AID 2237;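 active means B-score above 5 SD of library B-scores, and initial fluorescence ratio not above library mean plus 5 SD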;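 further: positive B-score marks a calcium rise read as TRPC4 activation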
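Assay system: HEK293 stable line with TRPC4beta plus mu-opioid receptor; schedule: 45 min room-temperature Fluo4 loading, 110 s read; technique: kinetic Fluo4 calcium fluorescence; evaluation: integrated baseline-normalised fluorescence ratio, converted to per-well B score; controls: buffer (low) and maximal DAMGO (high)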
TRPC4 sel inh 2: mouse TRPC4 off-target activity of TRPC6 inhibitors, second screen; shares compounds with TRPC6 inhibitor; HEK293 TRPC4/MOR, membrane potential dye fluorescence; channel activated by saturating DAMGO dose; inhibition, % at 10 µM; hit rate 42% among 920; AID 2776;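 active means compounds whose fluorescence signal differed from control wells by over 3 SD, either direction, in both duplicate plates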
TRPC4 spec: tests whether TRPC6 inhibitors also affect mouse TRPC4. HEK293 TRPC4/mu-opioid, membrane potential fluorescence. activity change, negative = inhibition, % at 10 µM. AID 2777. hit rate 61% among 920. shares compounds with TRPC6 inhibitor;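 active means rise or fall in signal beyond 3 SD of buffer-only wells in both replicate plates, either sign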;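 further: integrated kinetic ratio of fluorescence range over baseline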
HEK293 MPD ctr 2-1: parental HEK293 nonspecific activity of TRPC6 inhibitors, second screen. AID 2779. parental HEK293 membrane potential dye fluorescence; maximal acetylcholine challenge after compound addition. hit rate 31% among 920. signal change vs control, % at 10 µM. shares compounds with TRPC6 inhibitor;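 active means membrane potential signal moving either way by over 3 SD of the maximum-effect control, in both duplicate plates, meaning non-specific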
HEK293 MPD ctr-1: counter-screen for TRPC6 inhibitors: effect in parental HEK293 cells | membrane potential signal change, % at 10 µM | hit rate 60% among 920 | shares compounds with TRPC6 inhibitor | AID 2780 | parental HEK293 membrane potential dye fluorescence;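 active means membrane potential signal shifting up or down by more than 3 SD of buffer-only wells, on both duplicate plates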
HEK293 MPD ctr-2: counter-screen for TRPC6 modulators: effect in parental HEK293 cells; membrane potential signal change, % at 10 µM; hit rate 51% among 2,400; shares compounds with TRPC6 inhibitor; membrane potential dye fluorescence; AID 488924;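 active means membrane potential signal moves up or down beyond 5 SD from buffer-only wells, on both duplicate plates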
HEK293 MPD ctr 2-2: second check of TRPC6 modulator effects in parental HEK293 cells; shares compounds with TRPC6 inhibitor; membrane potential dye fluorescence; after compound, maximal acetylcholine stimulation; hit rate 14% among 2,400; inhibition, % at 10 µM;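 active means membrane potential signal drops by more than 5 SD from the mean control signal, in both duplicate plates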;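 further: plate controls were acetylcholine ECmax control wells for no effect and buffer only wells for full effect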
TRPC4/MOR mod: tests whether TRPC6 modulators also affect mouse TRPC4. shares compounds with TRPC6 inhibitor. HEK293 TRPC4/mu-opioid, membrane potential fluorescence. percent change from control (negative = decrease, positive = increase), % at 10 µM. hit rate 69% among 2,400. AID 488927;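 active means membrane potential signal moved up or down beyond 5 SD of buffer control wells, in both duplicate plates, actives on both sides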;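 further: plate controls were assay buffer wells for no effect and DAMGO maximal-effect wells for full effect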
TRPC4 ctr inh 2: second check of whether TRPC6 modulators also affect mouse TRPC4. hit rate 55% among 2,400. HEK293 TRPC4/mu-opioid, membrane potential dye fluorescence; stimulated with maximal-effect DAMGO. inhibition, % at 10 µM. shares compounds with TRPC6 inhibitor;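 active means drop in membrane potential signal beyond 5 SD of the control wells in both duplicate plates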;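 further: TRPC4 counter screen for TRPC6 hits run under conditions tuned for TRPC6 not TRPC4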
TRPC6 inh conf: confirmation of mouse TRPC6 inhibitors | shares compounds with TRPC6 inhibitor | HEK293-TRPC6, membrane potential dye, ACh-evoked depolarization | inhibition, % at 10 µM | hit rate 43% among 3,300 | AID 488960;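 active means fluorescence ratio falls more than 5 SD below the full-stimulation control mean, in both duplicate runs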;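 further: integrated fluorescence ratio of peak minus minimum over baseline after agonist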
TRPC6 act conf: confirmation of mouse TRPC6 activators. activation, % at 10 µM. hit rate 11% among 2,800. HEK293-TRPC6 membrane potential dye fluorescence, FDSS. AID 488961. shares compounds with TRPC6 inhibitor;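 active means ratio signal rise beyond 5 SD above unstimulated control wells' mean, seen in both duplicate runs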;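 further: plate controls were buffer EC0 wells for no effect and acetylcholine ECmax response for full effect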
The depositor's hits bear a star; i = inactive; · = no result given. This is a sample that favours compounds with a hit; in the whole collection about 2.3% have one here.

SMILES	TRPC4 PAM	TRPC6 inhibitor	TRPC6 activator	TRPC4 block	TRPC4 agonist	HEK293 MPD ctr-2	HEK293 MPD ctr 2-2	TRPC4/MOR mod	TRPC4 ctr inh 2	TRPC6 inh conf	TRPC6 act conf	others
CN1CCN(c2ccc([N+](=O)[O-])cc2C(=O)Nc2ccccc2)CC1	i	-5.3*	i	i	i	i	i	i	i	i	i
Cc1cc(N2CCN(C)CC2)nc2ccc(NC(=O)CCC(=O)NCCCOC(C)C)cc12	i	i	i	i	i	·	·	·	·	·	·
CCCNC(=O)c1c[nH]c2ccc(S(=O)(=O)N(C)c3ccc(OCC)cc3)cc2c1=O	i	i	i	i	i	·	·	·	·	·	·
COc1ccc(CCNC(=O)c2cc3c(=O)n4ccccc4nc3n(CCN3CCOCC3)c2=N)cc1	i	-5.7*	i	i	i	i	i	74%*	86%*	i	i
CCC(=O)Nc1cccc(-c2cnc3ccccc3n2)c1	i	-5.6*	i	i	i	i	i	i	i	i	i
CCc1ccc(C2=NN(CCC(=O)NCc3cccs3)C(=O)CC2)cc1	i	i	i	i	i	·	·	·	·	·	·
Cc1cc(N2CCN(S(=O)(=O)c3ccc(Cl)cc3)CC2)c2ccccc2n1	i	-5.1*	i	i	i	-75%*	i	-22%*	72%*	i	i
COc1ccc(/C=C/CN2CCCC(CCC(=O)NCc3ccc(F)c(F)c3)C2)cc1 (stereo not given)	i	-7.4*	i	i	i	·	·	·	·	i	i	TRPC4 sel inh 2=48%*;TRPC4 spec=0.3%*;HEK293 MPD ctr 2-1=i;HEK293 MPD ctr-1=7.4%*
CC(=O)N(Cc1ccc(F)cc1)C1=C(NCCc2ccccc2)C(=O)c2ccccc2C1=O	i	-11*	i	i	i	·	·	·	·	i	i	TRPC4 sel inh 2=i;TRPC4 spec=-11%*;HEK293 MPD ctr 2-1=i;HEK293 MPD ctr-1=-182%*
O=C(Nc1c2c(nn1-c1ccc(F)cc1)CSC2)c1ccc(S(=O)(=O)N2CCOCC2)cc1	i	-5.6*	i	i	i	i	i	i	i	i	i
O=C(CCN1CCOCC1)N1c2ccccc2Sc2ccc(Cl)cc21	i	-5.2*	i	i	i	i	75%*	14%*	i	50%*	·
CC(C)(c1ccccc1)c1ccc(OCCCN2CCNCC2)cc1	i	-6.8*	i	i	i	·	·	·	·	i	i	TRPC4 sel inh 2=34%*;TRPC4 spec=i;HEK293 MPD ctr 2-1=i;HEK293 MPD ctr-1=2.3%*
CCOC(=O)N1CCC(N2Cc3cccc(C(=O)Nc4ccc(CC)cc4)c3C2=O)CC1	i	-7.4*	i	i	i	·	·	·	·	i	i	TRPC4 sel inh 2=i;TRPC4 spec=i;HEK293 MPD ctr 2-1=i;HEK293 MPD ctr-1=i
Cc1ccc(S(=O)(=O)Cn2nnnc2C(C(C)C)N2CCC(C(N)=O)CC2)cc1 (stereo not given)	i	i	i	i	i	·	·	·	·	·	·
COC(=O)Cn1c2ccc(Cl)cc2c2nc(C)sc21	i	i	i	i	i	·	·	·	·	·	·
CCCCN1CC[C@H]2C=CC[C@@H](C(=O)Nc3nccs3)[C@H]2C1=O	i	i	i	i	i	·	·	·	·	·	·
CCOC(=O)c1cccc(NC(=O)CC2Oc3ccccc3NC2=O)c1 (stereo not given)	i	-6*	i	i	i	i	i	i	i	i	i
Nc1cc(C(=O)N2CCCC2)cc(C(=O)N2CCCC2)c1	i	i	i	i	i	·	·	·	·	·	·
Cc1cc(C(=O)NCC(c2cccs2)N2CCOCC2)ccc1[N+](=O)[O-] (stereo not given)	i	i	i	i	i	·	·	·	·	·	·
CCOC(=O)N1CCC(N2Cc3cccc(C(=O)NCc4ccc(OC)cc4)c3C2=O)CC1	i	-7.7*	i	i	i	·	·	·	·	i	i	TRPC4 sel inh 2=i;TRPC4 spec=i;HEK293 MPD ctr 2-1=i;HEK293 MPD ctr-1=i
O=C1NCCN(C(=O)CCc2nnc(-c3ccsc3)o2)C1c1ccc(F)cc1 (stereo not given)	i	i	i	i	i	·	·	·	·	·	·
Cc1cc(NCCCN(C)C)n2nc(-c3cccs3)cc2n1	12*	-8.2*	i	i	i	-349%*	82%*	-58%*	58%*	69%*	i
COc1ccccc1OCC(O)Cn1c(=N)n(Cc2ccccc2)c2ccccc21 (stereo not given)	i	-6.4*	i	i	i	122%*	i	46%*	102%*	52%*	·
COCCCNC(=O)C1CCC(CNS(=O)(=O)c2ccc3c(c2)CC(C)N3C(=O)C2CC2)CC1 (stereo not given)	i	i	i	i	i	·	·	·	·	·	·
CCN(C1CCS(=O)(=O)C1)S(=O)(=O)c1ccc(OC)c(OC)c1 (stereo not given)	i	i	i	i	i	·	·	·	·	·	·
CCOc1ccccc1CSc1nc2ccccc2[nH]1	i	-5.8*	i	i	i	i	i	i	i	i	i
O=C1CCCc2c1[nH]c1ccc(Cl)cc21	i	i	i	i	i	·	·	·	·	·	·
CN(C)CC#CCC(O)(c1ccccc1)C1CCCCC1 (stereo not given)	i	-6.5*	i	i	i	i	105%*	20%*	36%*	78%*	i
CCN(CC)CCCN(C(=O)c1cccs1)c1nc(-c2ccc(OC)cc2)cs1	i	i	i	i	i	·	·	·	·	·	·
